Here are results for 11 molecules from ChEMBL document CHEMBL1949657, “Chemical modification of the multitarget neuroprotective compound fisetin” (J Med Chem, 2012).

SMILES strings stand for the structures. Active and inactive are the calls of the source.

One experiment relates to PC-12. The experiment can be described thus: Neurotrophic activity in rat PC12 cells assessed as neurite outgrowth at 1 to 10 uM after 24 hrs.
Settings: not given
It counts as functional, cell-based. An outline of the steps: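 PC12 cells in N2 medium given derivatives (1–10 μM) for 24 h, fisetin 10 μM as positive control. 100 cells counted in each of three fields. A cell scored positive with ≥1 neurite longer than one cell-body diameter. Tested twice; positives tested a third time.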
Consider `Cc1cc2oc(-c3ccc(N4CCCC4)cc3)c(O)c(=O)c2cc1C`, for which the result was Active.

`Cc1cc2oc(-c3ccc(N4CCCC4)c(O)c3)c(O)c(=O)c2cc1C`: the result was Active.

Consider `Cc1cc(O)c(C(=O)/C=C/c2ccc(O)c(O)c2)cc1C`, for which the outcome was Active.

For the molecule `O=c1c(O)c(-c2ccc(O)c(O)c2)oc2ccccc12`, the result was Active.

Regarding `COc1ccc(/C=C/C(=O)c2cc(C)c(C)cc2O)cc1OCc1ccccc1`, the outcome was Active.

For `Cc1cc2oc(-c3ccc(N(C)C)cc3)c(O)c(=O)c2cc1C`, the outcome was inactive.

As to `COc1cc(-c2oc3cc(C)c(C)cc3c(=O)c2O)ccc1O`, the result was inactive.

With `COc1cc(-c2ccc(O)c(O)c2)nc2ccccc12`, the outcome was inactive.

On to `COc1ccc(-c2oc3cc(C)c(C)cc3c(=O)c2O)cc1O`, for which the result was inactive.

For the molecule `Oc1ccc(-c2cc(OC3CCCC3)c3ccccc3n2)cc1O` [CMS-121], the result was Active.

Take `O=C(/C=C/c1ccc(O)c(O)c1)c1ccc2ccccc2c1O`: the outcome was Active.

Test system in another experiment: not listed separately
As to the kind of experiment: Antioxidant activity against ABTS radical assessed as trolox equivalent after 4 mins by TEAC assay. It counts as functional.
Settings: not given
In a few lines:
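ABTS radical cation formed overnight with potassium persulfate and diluted to OD ~0.7 at 734 nm, then mixed with derivative in ethanol. Loss of A734 followed over 4 min. TEAC = slope of % absorbance inhibition vs concentration divided by the slope for Trolox.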
Turning to `Cc1cc2oc(-c3ccc(N4CCCC4)cc3)c(O)c(=O)c2cc1C`, the Activity came out at 2.4 equiv.

Take `Cc1cc2oc(-c3ccc(N4CCCC4)c(O)c3)c(O)c(=O)c2cc1C`: the Activity was found to be 2.79 equiv.

Regarding `Cc1cc(O)c(C(=O)/C=C/c2ccc(O)c(O)c2)cc1C`, the Activity was found to be 2.7 equiv.

As to `O=c1c(O)c(-c2ccc(O)c(O)c2)oc2ccccc12`, the Activity is 2 equiv.

As to `COc1ccc(/C=C/C(=O)c2cc(C)c(C)cc2O)cc1OCc1ccccc1`, the Activity stood at 0.12 equiv.

For the molecule `Cc1cc2oc(-c3ccc(N(C)C)cc3)c(O)c(=O)c2cc1C`, the Activity was 3 equiv.

As to `COc1cc(-c2oc3cc(C)c(C)cc3c(=O)c2O)ccc1O`, the Activity is 1.89 equiv.

Turning to `COc1cc(-c2ccc(O)c(O)c2)nc2ccccc12`, the Activity is 0.36 equiv.

Regarding `COc1ccc(-c2oc3cc(C)c(C)cc3c(=O)c2O)cc1O`, the Activity was 1.74 equiv.

For `Oc1ccc(-c2cc(OC3CCCC3)c3ccccc3n2)cc1O` [CMS-121], the Activity was found to be 0.4 equiv.

Consider `O=C(/C=C/c1ccc(O)c(O)c1)c1ccc2ccccc2c1O`, for which the Activity is 2.8 equiv.

A further experiment concerns HT-22. As to the kind of experiment: Ratio of fisetin EC50 to compound EC50 for neuroprotectivie activity in mouse HT22 cells.
Settings: not given
It counts as functional.
Take `O=c1c(O)c(-c2ccc(O)c(O)c2)oc2ccccc12`: the “Ratio EC50” value came to 6.

`COc1cc(-c2oc3cc(C)c(C)cc3c(=O)c2O)ccc1O`: the “Ratio EC50” value was found to be 10.

As for `COc1cc(-c2ccc(O)c(O)c2)nc2ccccc12`, the “Ratio EC50” value was found to be 75.

Regarding `COc1ccc(-c2oc3cc(C)c(C)cc3c(=O)c2O)cc1O`, the “Ratio EC50” value worked out at 10.

The subject of a further experiment is HT-22. The experiment can be described thus: Neuroprotective activity against glutamate-induced GSH loss in mouse HT22 cells assessed as intracellular GSH level at 1 to 10 uM after 24 hrs. In kind it is functional, cell-based.
Settings: not given
An outline of the steps:
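HT22 cells given derivatives (1–10 μM) with 5 mM glutamate. After 24 h, cell extracts analysed for total intracellular GSH by chemical assay. Fisetin 10 μM as positive control. Tested twice; positives tested a third time.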
For `Cc1cc2oc(-c3ccc(N4CCCC4)cc3)c(O)c(=O)c2cc1C`, the outcome was Active.

As to `Cc1cc2oc(-c3ccc(N4CCCC4)c(O)c3)c(O)c(=O)c2cc1C`, the outcome was Active.

With `Cc1cc(O)c(C(=O)/C=C/c2ccc(O)c(O)c2)cc1C`, the result was Active.

For `O=c1c(O)c(-c2ccc(O)c(O)c2)oc2ccccc12`, the outcome was Active.

Regarding `COc1ccc(/C=C/C(=O)c2cc(C)c(C)cc2O)cc1OCc1ccccc1`, the result was Active.

For `Cc1cc2oc(-c3ccc(N(C)C)cc3)c(O)c(=O)c2cc1C`, the outcome was Active.

Consider `COc1cc(-c2oc3cc(C)c(C)cc3c(=O)c2O)ccc1O`, for which the outcome was inactive.

For `COc1cc(-c2ccc(O)c(O)c2)nc2ccccc12`, the outcome was Active.

On to `COc1ccc(-c2oc3cc(C)c(C)cc3c(=O)c2O)cc1O`, for which the result was inactive.

Consider `Oc1ccc(-c2cc(OC3CCCC3)c3ccccc3n2)cc1O` [CMS-121], for which the result was Active.

Regarding `O=C(/C=C/c1ccc(O)c(O)c1)c1ccc2ccccc2c1O`, the outcome was Active.

In a further experiment the test system is HT-22. As to the kind of experiment: Neuroprotective activity in mouse HT22 cells assessed as reduction in IAA-induced ischemia after 24 hrs by MTT assay. In kind it is functional, cell-based. The note with it: Mus musculus, HT-22, 24 h; read-out: EC50. An outline of the steps:
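HT22 cells seeded at 5×10^3/well. Next day switched to DMEM + 7.5% DFCS with 20 μM IAA ± derivative doses for 2 h, then IAA-free medium with derivative for 20 h. MTT 2.5 μg/ml for 4 h at 37 °C, solubilised in DMF/SDS pH 4.7, A570 read. Controls for compound toxicity and assay interference. EC50 from dose series; tested twice, third time if EC50 < 1 μM.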
Usually EC50 stands for the concentration giving half of the maximal effect. For the molecule `Cc1cc2oc(-c3ccc(N4CCCC4)cc3)c(O)c(=O)c2cc1C`, the EC50 is 90 nM.

With `Cc1cc2oc(-c3ccc(N4CCCC4)c(O)c3)c(O)c(=O)c2cc1C`, the EC50 came out at 15 nM.

As to `Cc1cc(O)c(C(=O)/C=C/c2ccc(O)c(O)c2)cc1C`, the EC50 is 50 nM.

In the case of `O=c1c(O)c(-c2ccc(O)c(O)c2)oc2ccccc12`, the EC50 stood at 500 nM.

Take `Cc1cc2oc(-c3ccc(N(C)C)cc3)c(O)c(=O)c2cc1C`: the EC50 is 20 nM.

Turning to `COc1cc(-c2oc3cc(C)c(C)cc3c(=O)c2O)ccc1O`, the EC50 was 40 nM.

With `COc1cc(-c2ccc(O)c(O)c2)nc2ccccc12`, the concentration for a half-maximal effect (EC50) was found to be 40 nM.

For `COc1ccc(-c2oc3cc(C)c(C)cc3c(=O)c2O)cc1O`, the EC50 was determined as 20 nM.

Regarding `Oc1ccc(-c2cc(OC3CCCC3)c3ccccc3n2)cc1O` [CMS-121], the concentration for a half-maximal effect (EC50) worked out at 7 nM.

Take `O=C(/C=C/c1ccc(O)c(O)c1)c1ccc2ccccc2c1O`: the EC50 was 80 nM.

The experiment is the same for the next values; noted with them: ht-22.
On to `COc1ccc(/C=C/C(=O)c2cc(C)c(C)cc2O)cc1OCc1ccccc1`, for which the EC50 result is “Not Active”.

Another experiment has as its system N9. As to the kind of experiment: Antiinflammatory activity in mouse N9 cells assessed as reduction of LPS-induced microglial activation at 1 to 10 uM measured as nitrite level after 24 hrs by Griess reagent-based assay. It counts as functional. Further details: scale not given: the % may be the effect or the level left.
Settings: not given
In a few lines: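 N9 microglia in DME with 7.5% DFCS, given 10 μg/ml LPS alone or with derivatives (1–10 μM) for 24 h. Medium spun to remove floating cells, then nitrite measured with Griess reagent, 10 min at room temperature, absorbance 550 nm. Fisetin 10 μM as positive control. Tested twice; positives tested a third time.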
For orientation: The Griess reaction detects nitrite, a stable product of nitric oxide.
On to `Cc1cc2oc(-c3ccc(N4CCCC4)cc3)c(O)c(=O)c2cc1C`, for which the Activity was determined as 0%.

On to `Cc1cc2oc(-c3ccc(N4CCCC4)c(O)c3)c(O)c(=O)c2cc1C`, for which the Activity is 21%.

In the case of `Cc1cc(O)c(C(=O)/C=C/c2ccc(O)c(O)c2)cc1C`, the Activity stood at 94%.

In the case of `O=c1c(O)c(-c2ccc(O)c(O)c2)oc2ccccc12`, the Activity is on record as 80%.

Consider `COc1ccc(/C=C/C(=O)c2cc(C)c(C)cc2O)cc1OCc1ccccc1`, for which the Activity came to 70%.

For the molecule `Cc1cc2oc(-c3ccc(N(C)C)cc3)c(O)c(=O)c2cc1C`, the Activity came out at 11%.

As to `COc1cc(-c2oc3cc(C)c(C)cc3c(=O)c2O)ccc1O`, the Activity was 77%.

With `COc1cc(-c2ccc(O)c(O)c2)nc2ccccc12`, the Activity came to 85%.

Consider `COc1ccc(-c2oc3cc(C)c(C)cc3c(=O)c2O)cc1O`, for which the Activity is 72%.

Take `Oc1ccc(-c2cc(OC3CCCC3)c3ccccc3n2)cc1O` [CMS-121]: the Activity amounted to 82%.

Consider `O=C(/C=C/c1ccc(O)c(O)c1)c1ccc2ccccc2c1O`, for which the Activity worked out at 75%.

The test system of another experiment is HT-22. The experiment can be described thus: Induction of Nrf2 expression in mouse HT22 cells from 1 to 4 hrs by immunoblotting. It counts as functional, cell-based.
Settings: not given
An outline of the steps: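 Nuclear extracts taken from untreated and derivative-treated cells at 1, 2 and 4 h. Equal protein run on 10% SDS-PAGE, blotted to nitrocellulose (Ponceau-S loading check). Probed with anti-Nrf2 (1/1000) and anti-β-actin, HRP secondary, chemiluminescence. Tested twice; positives tested a third time.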
As to `Cc1cc2oc(-c3ccc(N4CCCC4)cc3)c(O)c(=O)c2cc1C`, the outcome was inactive.

On to `Cc1cc2oc(-c3ccc(N4CCCC4)c(O)c3)c(O)c(=O)c2cc1C`, for which the result was inactive.

With `Cc1cc(O)c(C(=O)/C=C/c2ccc(O)c(O)c2)cc1C`, the result was Active.

As to `O=c1c(O)c(-c2ccc(O)c(O)c2)oc2ccccc12`, the outcome was Active.

In the case of `COc1ccc(/C=C/C(=O)c2cc(C)c(C)cc2O)cc1OCc1ccccc1`, the result was Active.

For the molecule `Cc1cc2oc(-c3ccc(N(C)C)cc3)c(O)c(=O)c2cc1C`, the result was inactive.

With `COc1cc(-c2ccc(O)c(O)c2)nc2ccccc12`, the result was inactive.

Turning to `Oc1ccc(-c2cc(OC3CCCC3)c3ccccc3n2)cc1O` [CMS-121], the result was inactive.

As for `O=C(/C=C/c1ccc(O)c(O)c1)c1ccc2ccccc2c1O`, the outcome was Active.
